Test results: ChEMBL document CHEMBL3526133, “Identifying a selective substrate and inhibitor pair for the evaluation of CYP2J2 activity” (Drug Metab Dispos, 2012)
Where a name gives a salt, the structure may show the parent alone.

Assays:
Cytochrome P450 1A2 = target: T1, Cytochrome P450 1A2 (Homo sapiens, UniProt P05177)
T1 sequence (P05177 whole entry): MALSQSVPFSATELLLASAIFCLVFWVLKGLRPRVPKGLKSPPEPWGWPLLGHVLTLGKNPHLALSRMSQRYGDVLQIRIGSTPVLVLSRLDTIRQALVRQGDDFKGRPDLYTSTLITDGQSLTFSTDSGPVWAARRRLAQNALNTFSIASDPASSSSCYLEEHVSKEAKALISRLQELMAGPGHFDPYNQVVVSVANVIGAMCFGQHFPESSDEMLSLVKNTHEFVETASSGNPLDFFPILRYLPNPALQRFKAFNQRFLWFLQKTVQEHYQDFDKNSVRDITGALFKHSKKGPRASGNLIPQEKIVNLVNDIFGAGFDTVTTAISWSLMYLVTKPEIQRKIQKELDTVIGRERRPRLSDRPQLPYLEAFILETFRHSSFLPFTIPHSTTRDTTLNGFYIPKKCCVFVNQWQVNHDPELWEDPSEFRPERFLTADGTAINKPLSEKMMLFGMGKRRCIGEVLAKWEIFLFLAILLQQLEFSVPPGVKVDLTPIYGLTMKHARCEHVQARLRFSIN

CYP2J2 [1] = target: T2, CYP2J2 (Homo sapiens, UniProt P51589); experiment: in vitro
T2 sequence (P51589 whole entry): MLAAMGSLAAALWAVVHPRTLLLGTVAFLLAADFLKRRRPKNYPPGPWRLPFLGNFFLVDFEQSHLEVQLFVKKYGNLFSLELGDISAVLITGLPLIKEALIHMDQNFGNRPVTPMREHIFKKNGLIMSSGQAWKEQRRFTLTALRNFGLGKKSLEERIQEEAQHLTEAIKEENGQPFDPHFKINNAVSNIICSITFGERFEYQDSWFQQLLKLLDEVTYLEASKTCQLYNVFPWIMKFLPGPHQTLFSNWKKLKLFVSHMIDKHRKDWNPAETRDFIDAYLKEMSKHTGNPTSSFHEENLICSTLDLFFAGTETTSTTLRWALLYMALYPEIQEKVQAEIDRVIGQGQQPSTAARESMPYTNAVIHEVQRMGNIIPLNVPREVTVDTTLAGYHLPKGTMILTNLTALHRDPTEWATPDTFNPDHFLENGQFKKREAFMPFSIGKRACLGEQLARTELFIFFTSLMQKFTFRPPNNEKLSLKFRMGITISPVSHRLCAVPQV

CYP2J2 [2] = target: T2, CYP2J2; experiment: in vitro; remark: listed apart in the source
Cytochrome P450 2C8 = target: T3, Cytochrome P450 2C8 (Homo sapiens, UniProt P10632)
T3 sequence (P10632 whole entry): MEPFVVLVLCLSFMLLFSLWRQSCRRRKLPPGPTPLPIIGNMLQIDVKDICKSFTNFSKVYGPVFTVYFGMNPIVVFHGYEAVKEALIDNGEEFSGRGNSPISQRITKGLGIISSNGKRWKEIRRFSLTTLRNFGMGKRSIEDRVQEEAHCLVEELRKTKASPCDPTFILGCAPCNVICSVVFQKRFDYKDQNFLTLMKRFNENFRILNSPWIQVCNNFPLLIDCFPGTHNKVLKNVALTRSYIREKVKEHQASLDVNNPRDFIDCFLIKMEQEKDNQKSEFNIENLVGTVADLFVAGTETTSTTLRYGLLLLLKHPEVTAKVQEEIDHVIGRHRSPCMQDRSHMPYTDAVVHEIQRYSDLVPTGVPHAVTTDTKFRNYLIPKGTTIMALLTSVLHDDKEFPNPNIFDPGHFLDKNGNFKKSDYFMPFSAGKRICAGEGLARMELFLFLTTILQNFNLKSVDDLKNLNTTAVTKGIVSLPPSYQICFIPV

Cytochrome P450 2C19 = Cytochrome P450 2C19 (Homo sapiens, UniProt P33261)
Sequence of Cytochrome P450 2C19 (P33261 whole entry): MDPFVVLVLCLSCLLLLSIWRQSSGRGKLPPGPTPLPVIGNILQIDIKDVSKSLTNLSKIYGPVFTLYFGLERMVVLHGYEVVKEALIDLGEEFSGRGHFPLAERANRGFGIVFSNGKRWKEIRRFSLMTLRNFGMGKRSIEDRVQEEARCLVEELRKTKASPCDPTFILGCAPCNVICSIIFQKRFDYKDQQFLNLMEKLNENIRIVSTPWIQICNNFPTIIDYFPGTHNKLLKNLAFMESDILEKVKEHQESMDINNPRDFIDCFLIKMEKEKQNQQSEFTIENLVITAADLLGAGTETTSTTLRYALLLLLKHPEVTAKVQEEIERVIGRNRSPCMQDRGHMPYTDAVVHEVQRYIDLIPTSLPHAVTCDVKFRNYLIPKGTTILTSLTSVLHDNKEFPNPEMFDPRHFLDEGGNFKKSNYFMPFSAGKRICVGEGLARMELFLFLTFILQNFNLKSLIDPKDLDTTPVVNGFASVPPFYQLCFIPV

Cytochrome P450 2D6 = Cytochrome P450 2D6 (Homo sapiens, UniProt P10635)
Sequence of Cytochrome P450 2D6 (P10635 whole entry): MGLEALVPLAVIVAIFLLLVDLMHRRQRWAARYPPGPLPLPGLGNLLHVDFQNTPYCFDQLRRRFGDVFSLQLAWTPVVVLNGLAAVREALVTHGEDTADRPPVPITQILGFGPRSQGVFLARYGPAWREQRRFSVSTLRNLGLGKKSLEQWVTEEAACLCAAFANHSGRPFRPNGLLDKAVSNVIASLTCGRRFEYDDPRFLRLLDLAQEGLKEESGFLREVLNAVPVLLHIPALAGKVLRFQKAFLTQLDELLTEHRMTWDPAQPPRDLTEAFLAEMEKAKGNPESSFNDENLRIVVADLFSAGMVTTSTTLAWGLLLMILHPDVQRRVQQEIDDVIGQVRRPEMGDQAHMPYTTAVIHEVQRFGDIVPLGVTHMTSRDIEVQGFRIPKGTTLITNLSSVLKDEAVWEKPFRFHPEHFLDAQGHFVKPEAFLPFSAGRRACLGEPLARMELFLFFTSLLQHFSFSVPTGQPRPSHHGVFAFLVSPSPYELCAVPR

Cytochrome P450 2C9 = Cytochrome P450 2C9 (Homo sapiens, UniProt P11712)
Sequence of Cytochrome P450 2C9 (P11712 whole entry): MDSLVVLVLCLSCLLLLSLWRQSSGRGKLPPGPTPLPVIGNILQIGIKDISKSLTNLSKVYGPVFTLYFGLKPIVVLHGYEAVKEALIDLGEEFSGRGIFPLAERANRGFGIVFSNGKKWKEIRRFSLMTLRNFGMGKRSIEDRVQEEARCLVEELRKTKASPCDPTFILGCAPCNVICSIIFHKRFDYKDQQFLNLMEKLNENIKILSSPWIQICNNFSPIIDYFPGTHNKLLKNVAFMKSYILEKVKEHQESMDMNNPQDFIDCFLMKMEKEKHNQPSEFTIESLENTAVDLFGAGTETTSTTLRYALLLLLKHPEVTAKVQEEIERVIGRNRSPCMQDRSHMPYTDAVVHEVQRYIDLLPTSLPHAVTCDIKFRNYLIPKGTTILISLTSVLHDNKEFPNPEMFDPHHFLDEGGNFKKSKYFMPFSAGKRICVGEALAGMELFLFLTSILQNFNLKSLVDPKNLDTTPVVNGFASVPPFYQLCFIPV

Cytochrome P450 2J2 [3] = target: T4, Cytochrome P450 2J2 (Homo sapiens, UniProt P51589); experiment: Drug metabolism assessed as recombinant CYP2J2 (unknown origin)-mediated compound formation treated with amiodarone at 1 uM after 5 to 45 mins by LC-MS/MS analysis; format: ADME; conditions: recombinant enzyme
T4 sequence (P51589 whole entry): T2 sequence (P51589 whole entry)
Outline: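 Preincubated, then started with NADPH-regenerating system (1 mM NADPH final). Aliquots taken at 0, 5, 10, 20, 30, 45 min and quenched in acetonitrile with internal standard. No-NADPH controls included. Products measured by LC-MS/MS.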

Cytochrome P450 2J2 [4] = target: T4, Cytochrome P450 2J2; experiment: Drug metabolism in human liver microsomes assessed as CYP2J2-mediated compound formation treated with amiodarone at 1 uM after 5 to 45 mins by LC-MS/MS analysis; format: ADME
[5] = Retention time in potassium phosphate buffer treated with amiodarone hydrochloride at 30 uM by HPLC analysis; format: physicochemical
[6] = recombinant CYP2J2, probe astemizole (O-demethylation)
[7] = recombinant CYP2J2, probe terfenadine (hydroxylation)

Row | SMILES | activity at 5 min, 30 µM (CYP2J2 [1]; [6]) [%] | activity at 5 min, 30 µM (CYP2J2 [2]; [7]) [%] | IC50 (Cytochrome P450 2C8) [µM] | other results
1 | COC(=O)C1=C(C)NC(C)=C(C(=O)OC(C)C)C1c1cccc2nonc12 (stereo not drawn) [ISRADIPINE] | 13.6 | 23.7 | – | IC50 (Cytochrome P450 1A2): 28.3 µM
2 | C#C[C@]1(O)CC[C@H]2[C@@H]3CCC4=Cc5oncc5C[C@]4(C)[C@H]3CC[C@@]21C [DANAZOL] | 8 | 1.6 | 1.95 | IC50 (Cytochrome P450 1A2): > 30 µM
3 | Clc1ccccc1C(c1ccccc1)(c1ccccc1)n1ccnc1 [CLOTRIMAZOLE] | 5.6 | 14.1 | – | IC50 (Cytochrome P450 2C19): 7.41 µM; IC50 (Cytochrome P450 2D6): 0.883 µM; IC50 (Cytochrome P450 2C9): 0.136 µM
4 | CNCCC(Oc1ccc(C(F)(F)F)cc1)c1ccccc1 (stereo not drawn) [FLUOXETINE] | – | – | – | activity at 5 min, 30 µM (CYP2J2 [1]; recombinant enzyme): 87%; activity at 5 min, 30 µM (CYP2J2 [2]; recombinant enzyme): 44.3%
5 | CSc1ccc2c(c1)N(CCC1CCCCN1C)c1ccccc1S2 (stereo not drawn) [THIORIDAZINE] | 12.9 | 51.7 | – | –
6 | CC[C@H](C)C(=O)O[C@H]1C[C@@H](C)C=C2C=C[C@H](C)[C@H](CC[C@@H]3C[C@@H](O)CC(=O)O3)[C@H]21 [LOVASTATIN] | 13.6 | 37.7 | – | –
7 | O=c1[nH]c2ccccc2n1C1CCN(CCCC(c2ccc(F)cc2)c2ccc(F)cc2)CC1 [PIMOZIDE] | 6.6 | 27.3 | > 30 | IC50 (Cytochrome P450 1A2): > 30 µM
8 | COC(=O)C1=C(C)NC(C)=C(C(=O)OCCN(C)Cc2ccccc2)C1c1cccc([N+](=O)[O-])c1 (stereo not drawn) [NICARDIPINE] | – | – | – | activity at 5 min, 30 µM (CYP2J2 [1]; recombinant enzyme): 5.8%; activity at 5 min, 30 µM (CYP2J2 [2]; recombinant enzyme): 8.9%
9 | CCC(=O)C(CC(C)N(C)C)(c1ccccc1)c1ccccc1 (stereo not drawn) [METHADONE] | 123 | 43 | – | –
10 | CNCCC=C1c2ccccc2CCc2ccccc21 [NORTRIPTYLINE] | – | – | – | activity at 5 min, 30 µM (CYP2J2 [1]; recombinant enzyme): 70.1%; activity at 5 min, 30 µM (CYP2J2 [2]; recombinant enzyme): 45.3%
11 | COc1ccc(CCN(C)CCCC(C#N)(c2ccc(OC)c(OC)c2)C(C)C)cc1OC (stereo not drawn) | 69.1 | 1.3 | – | IC50 (Cytochrome P450 1A2): > 30 µM
12 | CC(=O)N1CCN(c2ccc(OCC3COC(Cn4ccnc4)(c4ccc(Cl)cc4Cl)O3)cc2)CC1 (stereo not drawn) [KETOCONAZOLE] | 5.4 | 5.8 | – | –
13 | CCOC(=O)N1CCC(=C2c3ccc(Cl)cc3CCc3cccnc32)CC1 [LORATADINE] | – | – | 2.95 | activity at 5 min, 30 µM (CYP2J2 [1]; recombinant enzyme): 4%; activity at 5 min, 30 µM (CYP2J2 [2]; recombinant enzyme): 11.4%
14 | COCCCC/C(=N\OCCN)c1ccc(C(F)(F)F)cc1 [FLUVOXAMINE] | 54.4 | 48.7 | – | –
15 | Clc1ccc(COC(Cn2ccnc2)c2ccc(Cl)cc2Cl)c(Cl)c1 (stereo not drawn) [MICONAZOLE] | 10.1 | 3.4 | – | –
16 | COc1ccc2[nH]c([S+]([O-])Cc3ncc(C)c(OC)c3C)nc2c1 (stereo not drawn) [OMEPRAZOLE] | 70.5 | 46.1 | – | –

Row | SMILES | activity at 5 min, 30 µM (CYP2J2 [1]; [6]) [%] | activity at 5 min, 30 µM (CYP2J2 [2]; [7]) [%] | IC50 (Cytochrome P450 2C8) [µM] | other results
17 | CC(C)COCC(CN(Cc1ccccc1)c1ccccc1)N1CCCC1 (stereo not drawn) [BEPRIDIL] | – | – | > 30 | IC50 (Cytochrome P450 2D6): > 30 µM; IC50 (Cytochrome P450 1A2): > 30 µM
18 | CCN(CC)CCOc1ccc(C(=C(Cl)c2ccccc2)c2ccccc2)cc1 [CLOMIPHENE] | 109 | 44.2 | – | –
19 | CCOC(=O)[C@H](CCc1ccccc1)N[C@@H](C)C(=O)N1Cc2ccccc2C[C@H]1C(=O)O | 64.1 | 51.4 | – | –
20 | O[C@@H](c1cc(C(F)(F)F)nc2c(C(F)(F)F)cccc12)[C@H]1CCCCN1 (relative stereo) [(S,R)-MEFLOQUINE] | 44.6 | 22.4 | > 30 | –
21 | CN(C)CCC=C1c2ccccc2C=Cc2ccccc21 [CYCLOBENZAPRINE] | – | – | – | activity at 5 min, 30 µM (CYP2J2 [1]; recombinant enzyme): 65.9%; activity at 5 min, 30 µM (CYP2J2 [2]; recombinant enzyme): 48.9%
22 | Cc1ccccc1C(OCCN(C)C)c1ccccc1 (stereo not drawn) [ORPHENADRINE] | 102 | 1.2 | > 30 | IC50 (Cytochrome P450 2C19): 24.2 µM; IC50 (Cytochrome P450 2C9): > 30 µM; IC50 (Cytochrome P450 1A2): > 30 µM
23 | CCN(CC)CCOc1c(I)cc(C(=O)c2c(CCCCO)oc3ccccc23)cc1I | – | – | – | Drug metabolism (Cytochrome P450 2J2 [3]): metabolite_detected; Drug metabolism (Cytochrome P450 2J2 [4]): metabolite_detected; Retention_time [5]: 12.7 min
24 | O=c1[nH]c2ccccc2n1CCCN1CCC(n2c(=O)[nH]c3cc(Cl)ccc32)CC1 [DOMPERIDONE] | 50.5 | 43.5 | – | –
25 | Cc1c(OCC(F)(F)F)ccnc1C[S+]([O-])c1nc2ccccc2[nH]1 (stereo not drawn) [LANSOPRAZOLE] | 71.1 | 0.7 | 5.75 | IC50 (Cytochrome P450 2C19): 13.4 µM; IC50 (Cytochrome P450 2D6): 2.9 µM; IC50 (Cytochrome P450 2C9): 19.2 µM; IC50 (Cytochrome P450 1A2): 6.46 µM
26 | O=C(CCCN1CCC(O)(c2ccc(Cl)cc2)CC1)c1ccc(F)cc1 [HALOPERIDOL] | 14.7 | 15.6 | – | –
27 | Fc1ccc([C@@H]2CCNC[C@H]2COc2ccc3c(c2)OCO3)cc1 [PAROXETINE HYDROCHLORIDE] | 39 | 31.6 | > 30 | IC50 (Cytochrome P450 2C9): > 30 µM; IC50 (Cytochrome P450 1A2): 5.33 µM
28 | CCN(CC)Cc1cc(Nc2ccnc3cc(Cl)ccc23)ccc1O [AMODIAQUINE] | 7.7 | 22.5 | – | –
29 | CC/C(=C(\c1ccccc1)c1ccc(OCCN(C)C)cc1)c1ccccc1 [TAMOXIFEN] | 9.1 | 11.5 | 14.3 | –
30 | CCCSc1ccc2nc(NC(=O)OC)[nH]c2c1 [ALBENDAZOLE] | – | – | > 30 | IC50 (Cytochrome P450 2C19): > 30 µM; IC50 (Cytochrome P450 2D6): > 30 µM; IC50 (Cytochrome P450 2C9): > 30 µM; IC50 (Cytochrome P450 1A2): > 30 µM
31 | CCCC1O[C@@H]2C[C@H]3[C@@H]4CCC5=CC(=O)C=C[C@]5(C)[C@H]4[C@@H](O)C[C@]3(C)[C@]2(C(=O)CO)O1 (stereo partly drawn) [BUDESONIDE] | – | 50.8 | – | –
32 | O=c1c(O)c(-c2ccc(O)c(O)c2)oc2cc(O)cc(O)c12 [QUERCETIN] | 44.7 | 29.8 | – | IC50 (Cytochrome P450 2D6): 18.8 µM
